Measurements as given in ChEMBL document CHEMBL3102691, “4-Quinolone alkaloids from Melochia odorata” (J Nat Prod, 2014).

How the values were obtained:
[1] = Cytotoxicity against human CEM-TART cells assessed as cell viability after 72 hrs by MTT assay; assay type: cell-based; details: read-out: LC50
Outline: (§1)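 20,000 CEM-TART cells with compound (DMSO, 0.5% final) in RPMI/20% FBS with antibiotic; 72 h at 37 °C, 5% CO2; MTT (5 mg/mL in PBS) added, formazan dissolved in DMSO/0.1% SDS and read on plate reader; triplicate or quadruplicate. Highest concentration tested 100 μM.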

[2] = test system: Human immunodeficiency virus 1; assay: Antiviral activity against HIV1 infected in human CEM-TART cells assessed as inhibition of viral p24 antigen production at 1.7 uM after 48 hrs by FACS analysis; assay type: functional; details: Human immunodeficiency virus 1, CEM-TART
Outline: (§2)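 HIV-infected CEM-TART cells, 48 h. Cells washed in PBS and blocked with murine myeloma IgG (1:100, 30 min, 4 °C). Then fixed in PBS/1% paraformaldehyde/0.05% Triton X100 and stained with AG3.0 mouse anti-P24 (1:50). FITC goat anti-mouse secondary, 30 min at 4 °C each step. Intracellular P24 read by flow cytometry. AZT 5 or 0.5 μg/mL controls.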

[3] = Therapeutic index, ratio of LC50 for human CEM-TART cells to EC50 for HIV-1 infected in human CEM-TART cells; assay type: cell-based; details: read-out: TI
[4] = test system: Human immunodeficiency virus 1; assay: Antiviral activity against HIV-1 infected in human CEM-TART cells assessed as protection against virus-induced cytopathicity after 96 hrs by MTT assay; assay type: functional, organism-based
Outline: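 1A2 subclone of CEM-TART (more lysis-sensitive) in RPMI 1640/20% FBS; compound in DMSO (1% vol) added 2 h after HIV infection; 96 h at 37 °C, 5% CO2; viability by MTT (3–4 h), formazan dissolved in DMSO/0.1% SDS, A570. Triplicates per plate; EC50 = concentration giving 50% of protection by 5 μM AZT, data from ≥3 experiments combined.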

[5] = test system: Human immunodeficiency virus 1; assay: Antiviral activity against HIV1 infected in human CEM-TART cells assessed as inhibition of viral p24 antigen production at 0.95 uM after 48 hrs by FACS analysis; assay type: functional; details: Human immunodeficiency virus 1, CEM-TART; outline: as §2
[6] = Cytotoxicity against human CEM-TART cells assessed as cell viability at 100 uM after 72 hrs by MTT assay; assay type: cell-based; outline: as §1
[7] = Human immunodeficiency virus 1, CEM-TART, 96 h, read-out: EC50

| SMILES | CC50 at 72 h [1] | inhibition at 1.7 µM [2] | selectivity ratio [3] | EC50 [4, 7] | inhibition at 0.95 µM [5] | Activity [6] | EC50 ([4]; cem-tart) |
| --- | --- | --- | --- | --- | --- | --- | --- |
| COc1ccccc1[C@@]1(O)c2ccc3[nH]c(C)c(OC)c(=O)c3c2[C@@H]2CC[C@H]1O2 | 102 µM | > 50% | 2 | 56.2 µM | – | – | – |
| COc1c(C)[nH]c2ccc3c(c2c1=O)[C@@H]1CCC[C@@]3(c2ccccc2)O1 | 11 µM | – | 13 | 0.84 µM | > 50% | – | – |
| Cc1[nH]c2ccc3c(c2c(=O)c1O[C@@H]1O[C@H](CO)[C@@H](O)[C@H](O)[C@H]1O)[C@@H]1CC[C@H](O)[C@@]3(c2ccccc2)O1 | – | – | – | – | – | Non-toxic | Not Active |
| Cc1cn([C@H]2C[C@H](N=[N+]=[N-])[C@@H](CO)O2)c(=O)[nH]c1=O [ZIDOVUDINE] | 89.5 µM | – | – | 1.3 µM | – | – | – |
